Experimental data taken from PMC2909360 (Molecular microbiology, 2010).

Experiments:
[1] = biological target: purified bovine cathepsin B (Bos taurus, UniProt P07688); assay: Inhibition of cathepsin B, fluorogenic substrate assay; type: biochemical
In short: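 Pre-incubated 10 min at room temperature with increasing inhibitor concentrations, then Z-Leu-Arg-AMC added (0.25 mM final) at 30°C. Linear hydrolysis rate read for 20 min (ex 365/em 450 nm). Triplicates, mean ± SEM. IC50 from activity loss.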

calpain = assay: Inhibition of calpain; type: biochemical; conditions: data not shown

SMILES: CC(C)C[C@H](NC(=O)N1CCOCC1)C(=O)N[C@H](/C=C/S(=O)(=O)c1ccccc1)CCc1ccccc1 [LHVS, Morpholinurea-leucine-homophenylalanine-vinylsulfone-phenyl, reference compound]
- inhibition of cathepsin B (in words) [1]: targets also cathepsin B
- inhibition of calpain (in words) (calpain): targets
